Results of several laboratories.
Each line is one published result; the experiments were not run side by side.
ADAM17: Disintegrin and metalloproteinase domain-containing protein 17 (ADAM17, Homo sapiens, UniProt P78536)
MAPKAPK2: MAP kinase-activated protein kinase 2 (MAPKAPK2, Homo sapiens, UniProt P49137)

CN(CCN1CCC(OC(=O)Nc2ccccc2-c2ccccc2)CC1)C(=O)c1ccc(CN2CCC(C(N)=O)CC2)cc1  inhibition (4-aminobutyrate aminotransferase, mitochondrial (Rattus norvegicus, UniProt P50554); enzyme activity; inhibitor; 1 µM): -12%
CCOC(=O)c1ccc(OC(=O)CCCCCNC(=N)N)cc1  inhibition (ADAM17; enzyme activity; inhibitor; 10 µM): 7%
C[C@H](C(=O)N[C@H]1COc2ccccc2[C@@H]1S(C)(=O)=O)c1ccc(F)cc1  inhibition (Gamma-aminobutyric acid type B receptor subunit 1 (GABBR1, Homo sapiens, UniProt Q9UBS5); cell-free assay; 10 µM): 4%
O=C(Nc1cccnn1)N1CCN([C@@H]2CCOc3cc(C(F)(F)F)ccc32)CC1  inhibition (Motilin receptor (MLNR, Homo sapiens, UniProt O43193); cell-free assay; 20 µM): -3%
C#Cc1n[nH]c2c(-c3cn([C@@H](C)c4ccccc4)c(=O)[nH]c3=O)cc(F)cc12  inhibition (MAPKAPK2; enzyme activity; inhibitor; 0.1 µM): 11.6%
Cn1cc(-c2cccc(N3CCc4c(sc5c4CC(C)(C)C5)C3=O)c2CO)cc(Nc2ccncn2)c1=O  inhibition (Phosphatidylinositol 4,5-bisphosphate 3-kinase catalytic subunit alpha isoform (PIK3CA, Homo sapiens, UniProt P42336); enzyme activity; inhibitor; 1 µM): 14%
C#Cc1n[nH]c2c(-c3cn([C@@H](C)c4ccccn4)c(=O)[nH]c3=O)cc(F)cc12  inhibition (MAPKAPK2; enzyme activity; inhibitor; 0.1 µM): 11.8%
CC(C)C[C@H](CC(=O)NO)C(=O)N[C@H](C(=O)N[C@@H](C)C(=O)NCCN)C(C)(C)C  inhibition (ADAM17; enzyme activity; inhibitor; 10 µM): 73%
c1ccc(C(NCCNC(c2ccccc2)c2ccccc2)c2ccccc2)cc1  inhibition (Vasopressin V1b receptor (AVPR1B, Homo sapiens, UniProt P47901); cell-free assay; 10 µM): 0%
N=C(N)c1ccc2cc(OC(=O)c3ccc(N=C(N)N)cc3)ccc2c1  inhibition (ADAM17; enzyme activity; inhibitor; 10 µM): 5%
COc1cc(Nc2ncc(F)c(Nc3ccc4c(n3)NC(=O)C(C)(C)O4)n2)cc(OC)c1OC  inhibition (Serine/threonine-protein kinase 32B (STK32B, Homo sapiens, UniProt Q9NY57); binding; competition with immobilised ligand; 10 µM): 0%
COc1cc2c(cc1OC)-c1c(oc3cc4c(cc3c1=O)CCO4)CO2  inhibition (Glycogen synthase kinase-3 beta (GSK3B, Homo sapiens, UniProt P49841); enzyme activity; inhibitor; ADP detection; 100 µM): 14.3%
